Compound activity as filed in PubChem.
Runt-SMMHC FRET: blocks binding of human RUNX1 Runt domain to CBFb-SMMHC; Q01196+Q13951; Cerulean-Runt/Venus-CBFb-SMMHC FRET ratio 530/480, 1 h; inhibition, % at 20 µM; 0.74% of 220,000 active;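 active = mean inhibition across duplicate retests at 20 µM reaching about 50%, limit read from the data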;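 also: 0% = DMSO wells and 100% = wells with excess untagged CBFb-SMMHC; inhibitors lower the FRET ratio by blocking Runt binding to CBFb-SMMHC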
Target sequence (Q01196 whole entry, looked up, the tested form may be a part): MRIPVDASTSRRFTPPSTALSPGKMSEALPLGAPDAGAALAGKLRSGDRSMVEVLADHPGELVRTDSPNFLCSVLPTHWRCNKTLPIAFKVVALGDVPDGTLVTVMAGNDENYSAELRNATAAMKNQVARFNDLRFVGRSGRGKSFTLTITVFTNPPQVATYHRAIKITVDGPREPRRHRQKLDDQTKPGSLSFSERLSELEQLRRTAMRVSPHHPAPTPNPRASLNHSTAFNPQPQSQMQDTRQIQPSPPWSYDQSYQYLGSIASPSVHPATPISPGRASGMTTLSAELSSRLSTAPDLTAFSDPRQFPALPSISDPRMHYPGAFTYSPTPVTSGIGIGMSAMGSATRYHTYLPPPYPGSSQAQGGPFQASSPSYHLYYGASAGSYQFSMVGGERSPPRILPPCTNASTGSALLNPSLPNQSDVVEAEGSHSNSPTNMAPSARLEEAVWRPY
Target sequence (Q13951 whole entry, looked up, the tested form may be a part): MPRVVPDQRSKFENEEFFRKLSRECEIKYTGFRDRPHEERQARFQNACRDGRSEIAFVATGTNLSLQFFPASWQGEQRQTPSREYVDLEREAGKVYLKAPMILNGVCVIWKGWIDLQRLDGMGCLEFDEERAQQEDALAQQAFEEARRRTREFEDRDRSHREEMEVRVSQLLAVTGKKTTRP
Hck-Nef inh: human Hck-Nef kinase inhibition; P08631; Recombinant Hck-YEEI plus Nef, Z-Lyte FRET kinase assay; inhibition, % at 20 µM; 0.68% of 220,000 active;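 active = Hck-Nef kinase inhibition above about 50%, limit read from the data; inactive = inhibition below that limit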;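 also: 0% = DMSO with Hck plus Nef and 100% = Hck alone without Nef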
Runt-CBFb FRET: blocks binding of human RUNX1 Runt domain to CBFb | 0.46% of 220,000 active | inhibition, % at 20 µM | Cerulean-Runt/Venus-CBFb FRET ratio 530/480, 1 h;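 active = inhibition over about 50% at 20 µM in the single-dose screen, limit read from the data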;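 also: 0% = DMSO wells and 100% = excess unlabeled CBFb competitor control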
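Buffer or medium: Tris pH 7.5 buffer with BSA. Assay system: Cerulean-labeled Runt domain protein. Amount: each fluorescent fusion protein 100 nM. Read-out basis: loss of energy transfer signal. Incubation: 1 h compound exposure, room temperature. Probe or stimulus: Venus-CBFb binding partner, 100 nM. Detection: FRET, excitation 422 nm, emission at 530 and 480 nm.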
RanGTP-Imp inh: disruptors of Ran-importin-beta complex formation – biochemical, FRET, CFP-Ran, YFP-importin-beta, homogeneous, primary screen; 1.1% of 300,000 active; AID 2216; cell-free CFP-Ran/YFP-importin-beta FRET ratio; inhibition, % (test concentration not listed);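 active = more than half of the replicate wells show a fall in the fluorescence ratio signal beyond about 16%, limit read from the data, passing the limit was not always enough; inconclusive = exactly half of the replicate wells pass the set limit; inactive = fewer than half of replicates pass the limit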;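 also: 0% = DMSO wells and 100% = Ran loaded with GDP instead of GTP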
An asterisk follows results filed as active; u = inconclusive; x = no result given; + = active, no number. A selection: hits, their analogues and other compounds. The true share with any hit is near 1.7%.

SMILES	Runt-SMMHC FRET	Hck-Nef inh	Runt-CBFb FRET	RanGTP-Imp inh
Cc1cccc(C)c1NC(=O)C(=O)NCCCN1CCOCC1	1	-4	-2	-6
CCOc1ccc(CCNC(=O)COC(=O)c2cccnc2OCC)cc1OCC	0	5	1	20*
O=C(NCCCn1ccnc1)c1cc(-c2cccc(O)c2)on1	-3	16	3	0
N=c1c(C(=O)NCCN2CCOCC2)cc2c(=O)n3ccccc3nc2n1CCc1ccccc1	x	x	x	156*
O=C(Cn1c(=O)n(Cc2ccco2)c(=O)c2cc(Cl)ccc21)NCC1CCCO1 (centres undefined)	-1	1	2	-1
FC(F)(F)c1cccc(NC(=S)N2CCN(c3cccc(C(F)(F)F)c3)CC2)c1	-6	1	30	-3
Cc1c(Br)c([N+](=O)[O-])nn1CCCC(=O)Nc1sc2c(c1C(N)=O)CCC(C)C2 (centres undefined)	-3	4	6	2
O=c1[nH]c2cc3c(cc2cc1CN(CCc1ccccc1)Cc1nnnn1CC1CCCO1)OCO3 (centres undefined)	62*	3	-92	-75
Cc1cc(-n2c(C)cc(C(=O)CSc3nnc4sc5ccccc5n34)c2C)no1	-7	1	1	-1
COc1cc2ccc(=O)oc2c(O[C@@H]2O[C@H](CO)[C@@H](O)[C@H](O)[C@H]2O)c1O	x	x	x	119*
C=CCN(C(=O)c1ccc2c(c1)nnn2C)c1ccccc1	x	x	x	3
O=C(CN(Cc1ccccc1)C(=O)CCC(=O)Nc1ccccn1)NCc1ccc(F)cc1	x	x	x	1
Cc1ccc(CN/C=C/C(=O)c2ccc(Br)cc2)cc1	-2	1	-1	10
CC(=O)c1cc2c(cc1NS(=O)(=O)c1ccccc1C)OCO2	3	15	6	13
Cc1ccc(-c2cc(C(=O)NCC3CCCO3)c3ccccc3n2)cc1C (centres undefined)	2	18	-6	-2
CN(C)CCNc1c2c(c(C#N)c3nc4ccccc4n13)CCCC2	62*	25	21	-3
CN(CC(=O)Nc1ccc(N2CCOCC2)cc1)C(=O)CSc1ccc(F)cc1	x	x	x	1
Cc1ccccc1Cn1cc(NC(=O)CCCn2nc([N+](=O)[O-])cc2C)cn1	0	19	0	-2
Cc1ccc(/C=C2\Oc3cc(OCC(=O)NN)ccc3C2=O)o1	x	x	x	54*
O=C(CSc1nc2ncc(Cl)cc2[nH]1)NCC(=O)Nc1ccc(F)c(F)c1F	-1	61*	-1	7
COc1ccc2nc3cc(Cl)ccc3c(C#N)c2c1	29	8	16	51*
C=CCn1c(=N)c(C#N)cc2c(=O)n3ccccc3nc21	75*	37	-1	+
CN1CCN(c2ccc(NC(=S)NC(=O)/C=C/c3ccco3)cc2)CC1	x	x	x	0
Nc1nc(N)c2nc(-c3ccccc3)c(N)nc2n1	56*	28	26	-1
O=C(NC(=S)NNC(=O)[C@H]1C[C@@H]1c1ccccc1)c1cccc(F)c1	1	12	21	-4
SMILES	Runt-SMMHC FRET	Hck-Nef inh	Runt-CBFb FRET	RanGTP-Imp inh
N#CC1=C(N)Oc2cc(N)ccc2C1c1cc(Br)cs1 (centres undefined)	x	x	x	-9
CC(=O)Nc1sc2c(c1C(N)=O)CCN(Cc1ccccc1)C2	130*	5	9	162*
COC(=O)c1c(NC(=O)C(=O)NCC2CCCO2)sc2c1CC(C)(C)OC2 (centres undefined)	x	x	x	0
Cc1ccc(S(=O)(=O)c2c(N)n(CC3CCOC3)c3nc4ccccc4nc23)cc1 (centres undefined)	19	37	7	0
O=C(O)c1cc(S(=O)(=O)O)cc(Nc2c3ccccc3nc3ccccc23)c1O	x	x	x	102*
Cc1cc(-n2c(=O)c(C#N)cc3c(=O)n4ccccc4nc32)no1	65*	+	12	161*
CC1CC1c1ccc(/C=C(\C#N)C(=O)Nc2ccc(Cl)cc2Cl)o1 (centres undefined)	-84	3	-25	40*
O=C(Cc1n[nH]c(=O)c2ccccc12)NC(c1ccccc1)c1ccccc1	-8	15	-2	-2
CCCCC1OC23CCCCC2C(C#N)(C#N)C1(C#N)C(=N)O3 (centres undefined)	81	3	24	53*
Cn1c(C(=O)N2CCc3ccccc3C2)cc2c(=O)n3ccccc3nc21	79*	29	21	1
Cc1cccc(C)c1OCC(=O)NNC(=S)NC(=O)C1CC1	x	x	x	1
Cc1cc(C)c2c(n1)nn1c(NCCN3CCOCC3)cc(C)nc21	38	33	7	35*
CCOC(=O)N1CCC2(CC1)C(C#N)=C(N)Oc1c2sc2nc(C)cc(C)c12	-2	-1	-3	-3
Cc1cc(C)c(NC(=O)CCCCCNC2CCCCC2)c(C)c1	x	x	x	-5
CC1=NOC(=O)/C1=C/c1ccc(-c2ccc(Cl)cc2)o1	50	1	31	x
O=C(Cc1ccccc1[N+](=O)[O-])NCCCc1ccccc1	x	x	x	3
CCN(CC)CCNc1cc(C)c(C#N)c2nc3ccccc3n12	x	x	x	11
Cc1c(O)ccc2c3c(c(=O)oc12)CCCC3	90*	46	75*	x
Cc1ccc(-n2c(C)cc(/C=C3/SC(=O)N(CC(=O)N4CCOCC4)C3=O)c2C)nc1	-2	7	-2	-2
CCOC(=O)c1sc(Nc2nc3ccc(OC)cc3s2)cc1C	62*	4	6	-1
Cn1c2ccccc2c(=O)c2ccc(C#Cc3ccc(N)cc3)cc21	x	x	x	86*
CCCCC(CC)Cn1c(N)c(C#N)c2nc3ccccc3nc21 (centres undefined)	101*	6	44	49*
COc1cccc(-n2c(SCc3cc(=O)oc4cc(O)c(O)cc34)nc3ccccc3c2=O)c1	x	74*	67*	1
Cc1cccc2cc(C#N)c(NCCNS(=O)(=O)c3ccc4c(c3)OCCO4)nc12	76*	19	28	u
CC(Nc1nc(-c2ccc3c(c2)NC(=O)CO3)cs1)c1ccccc1 (centres undefined)	-1	137*	0	-2
SMILES	Runt-SMMHC FRET	Hck-Nef inh	Runt-CBFb FRET	RanGTP-Imp inh
CCC(CC)=C(C#N)C(=O)NC1CCCCC1	1	7	-1	u
CCCOc1ccc2cc(C(=O)NCc3ccccc3)c(=O)oc2c1	x	x	x	59*
Cc1cccc(N/N=C(\C(N)=O)C2=NC(C)(C)Cc3ccccc32)c1	-2	65*	-7	4
COC(=O)C1=CNC=C(C(=O)OC)C1c1cccc2ccccc12	x	x	x	0
O=C(COc1ccc(S(=O)(=O)N2CCOCC2)cc1)Nc1ccccc1C(F)(F)F	2	5	2	27*
O=C(NNc1c2ccccc2nc2ccccc12)c1ccccc1O	48	58*	14	x
